Assay outcomes from PubChem.
Most compounds without a hit are left out; they make up all but 1.9% or so of the library.
APJ agonist – agonists of human APJ apelin receptor; 330,000 compounds, 0.11% hits; AID 2520; CHO-K1 APJ PathHunter beta-arrestin, luminescence; 0% DMSO wells, 100% apelin; activation, % at 20 µM;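 active = activation more than six SD over the plate average, tested at 20 µM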;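 note: 0% = DMSO alone and 100% = apelin-13 at 10 nM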
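Assay system: CHO-K1 cells stably expressing ProLink-tagged human APJ and arrestin–beta-gal acceptor. Compound dosing: 20 µM single point, 1% DMSO. Times: 16-18 h seeding, 90 min dark compound exposure, 60 min detection. Detection: beta-gal luminescence. Evaluation: APJ–arrestin association signal. Controls: negative DMSO alone, positive Apelin-13 at 10 nM.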
CCR6 antagonist – antagonists of human CCR6 receptor. 340,000 compounds, 0.49% hits. CHO-K1 CCR6 PathHunter beta-arrestin, luminescence, CCL20-stimulated. inhibition, % at 20 µM;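 active = compounds whose inhibition of the agonist-driven luminescence signal at 20 µM reaches about 50%, limit read from the data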;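 note: cells stimulated with CCL20 at 14 nM final; plate controls were DMSO with CCL20 for no effect and DMSO without agonist for full effect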
H9c2 TAG inh – triacylglycerol accumulation inhibition. H9c2 cells, Nile Red lipid (TAG) fluorescence; cells loaded with 200 µM oleic acid. inhibition, % at 12.5 µM. 230,000 compounds, 0.66% hits. AID 651582;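 active = pattern-corrected inhibition of lipid staining of at least 50% with the nuclear-stain viability signal not falling by more than 50%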;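 note: 0% = DMSO wells and 100% = triacsin C control wells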
CXCR6 inh – inhibitors of human CXCR6 receptor; O00574; CHO-K1 PathHunter CXCR6 beta-arrestin, luminescence; inhibition, % at 20 µM; 360,000 compounds, 0.36% hits; AID 602244; in the data active = inhibition above about 34%, passing the limit was not always enough;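 note: antagonist mode with CXCL16 agonist at 10 nM final; 0% = 10 nM CXCL16 with DMSO and 100% = unstimulated wells without agonist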
Target sequence (O00574 whole entry, looked up): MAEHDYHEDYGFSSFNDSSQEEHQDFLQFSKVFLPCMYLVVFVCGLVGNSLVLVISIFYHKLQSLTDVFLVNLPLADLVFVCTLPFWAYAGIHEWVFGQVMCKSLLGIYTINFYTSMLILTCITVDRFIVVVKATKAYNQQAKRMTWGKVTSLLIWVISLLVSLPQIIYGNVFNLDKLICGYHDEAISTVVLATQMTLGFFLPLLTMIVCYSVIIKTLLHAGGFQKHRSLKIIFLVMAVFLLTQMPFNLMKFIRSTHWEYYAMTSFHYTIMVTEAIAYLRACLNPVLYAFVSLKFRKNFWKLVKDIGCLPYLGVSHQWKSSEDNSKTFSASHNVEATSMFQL
EBI2 block – EBI2 (human) antagonism; P32249; EBI2 beta-arrestin recruitment, luminescence, 7a,25-OHC stimulated; inhibition, % at 5 µM; 360,000 compounds, 0.81% hits; in the data active = inhibition above about 38%;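 note: enzyme fragment complementation signal reports receptor beta-arrestin coupling in cells; 0% = agonist plus DMSO wells and 100% = wells without agonist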
APJ antagonist – blocks the human apelin receptor APJ; 330,000 compounds, 0.32% hits; inhibition, % at 20 µM; P35414; CHO-K1 APJ beta-arrestin complementation, luminescence;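 active = inhibition above about 40% at 20 µM, limit read from the data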;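 note: cells challenged with 10 nM apelin-13 agonist together with compound; plate controls were apelin-13 plus DMSO wells for no effect and DMSO wells lacking apelin-13 for full effect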
EBI2 antag conf – EBI2 (human) antagonism, single concentration confirmation | EBI2 beta-arrestin luminescence, 7a,25-OHC antagonism | shares compounds with EBI2 block | AID 651997 | 2,400 compounds, 29% hits | inhibition, % at 5 µM;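 active = inhibition of at least 50%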
EBI2 ag – activates EBI2, counter-screen for EBI2 antagonists | shares compounds with EBI2 block | EBI2-expressing cells, agonist mode, luminescence, 60 min; 0% vehicle, 100% 7α,25-dihydroxycholesterol control | activation, % at 5 µM | 2,400 tested, under 10 active;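 active = activation of at least 50%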
bGal counter – counter-screen for EBI2 antagonists: E. coli beta-galactosidase inhibition | shares compounds with EBI2 block | purified beta-galactosidase, luminescent Galacton Star, 15 min | inhibition, % at 5 µM | 2,400 compounds, 1% hits | AID 652176;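 active = replicate-average signal at least 3 plate SD below neutral wells, shown as high inhibition, flagging enzyme-inhibiting false positives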;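 note: 0% = DMSO wells with enzyme and 100% = wells lacking enzyme; higher means stronger loss of beta-gal luminescence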
* marks the source's active call; other numbers are inactive results.

Screening C[C@@H](c1ccccc1)N1C[C@@H](COCc2ccccc2)Oc2cc(N3CC[C@@H](N(C)C)C3)ccc2S1(=O)=O returned CXCR6 inh 12 and EBI2 block 7.
Screening CCOc1ccc(C2=CSC3=NCCN23)cc1Cl returned APJ agonist 1, CCR6 antagonist -9, H9c2 TAG inh 0, CXCR6 inh 0, EBI2 block 4 and APJ antagonist 3.
`Cc1ccc(Oc2nc3ccccn3c(=O)c2/C=C(\C#N)C(=O)Nc2c(C)n(C)n(-c3ccccc3)c2=O)cc1` gave APJ agonist 2, CCR6 antagonist -9, CXCR6 inh 1, EBI2 block 57*, APJ antagonist -4, EBI2 antag conf 62*, EBI2 ag 0 and bGal counter 8.
`O=[N+]([O-])c1cc(F)cc(F)c1Nc1cc(F)cc(F)c1` gave CCR6 antagonist 2, H9c2 TAG inh 22, CXCR6 inh -6 and EBI2 block -4.
For Cc1cc(S(=O)(=O)N(Cc2ccc(C(C)(C)C)cc2)Cc2cccs2)ccc1-n1cnnn1 the results were APJ agonist -4, CCR6 antagonist 7, CXCR6 inh 8, EBI2 block 48*, APJ antagonist 2, EBI2 antag conf 22, EBI2 ag 1 and bGal counter 5.
For COCc1cc(=O)[nH]c(Nc2nc3ccccc3o2)n1 the results were APJ agonist -1, CCR6 antagonist 0, H9c2 TAG inh 5, CXCR6 inh 16, EBI2 block 5 and APJ antagonist 18.
For CCN(CC)c1ccc2nc3ccccc3[n+](CC)c2c1 the results were APJ agonist -6, CCR6 antagonist 40, CXCR6 inh 21, EBI2 block 4 and APJ antagonist 29.
CCOC(=O)c1c(Nc2ccccc2)sc(/C=C2\C=Nc3ccccc32)c1O was read as APJ agonist -2, CCR6 antagonist -6, CXCR6 inh 6, EBI2 block 53*, APJ antagonist 10, EBI2 antag conf 41, EBI2 ag -1 and bGal counter 7.
For CCC[C@H](CN[C@@H](CNC)[C@H](C)O)NCCc1ccc(OC)cc1 the results were APJ agonist -5, CCR6 antagonist 2, H9c2 TAG inh 5, CXCR6 inh -3, EBI2 block -15 and APJ antagonist 7.
For COc1ccc(S(=O)(=O)N2CCCCC2)cc1NC(=O)C1CC(=O)N(Cc2ccccc2)C1 (centres undefined) the results were APJ agonist -3, CCR6 antagonist 3, H9c2 TAG inh -9, CXCR6 inh -6, EBI2 block -7 and APJ antagonist 15.
Screening CCCCC[C@@H](C)N1C[C@@H](COCc2ccccc2)Oc2cc(N3CC[C@@H](O)C3)ccc2S1(=O)=O returned CXCR6 inh 11, EBI2 block 45*, EBI2 antag conf 21, EBI2 ag -2 and bGal counter -11.
Screening CC[C@H](C)[C@@H](CNC)NC[C@@H](Cc1ccc(O)cc1)NCC(C)(C)C returned APJ agonist 0, CCR6 antagonist -4, H9c2 TAG inh 4, CXCR6 inh -2, EBI2 block -4 and APJ antagonist 1.
`CCOC(=O)C1CN(S(=O)(=O)c2ccc(C)cc2)CCN1S(=O)(=O)c1ccc(C)cc1` (centres undefined) gave APJ agonist 3, CCR6 antagonist 13, CXCR6 inh -3, EBI2 block 44*, APJ antagonist -7, EBI2 antag conf 8, EBI2 ag -1 and bGal counter -13.
`CN(c1ccccc1)S(=O)(=O)c1cccc(NC(=O)c2ccc(Cl)c([N+](=O)[O-])c2)c1` gave APJ agonist 7, CCR6 antagonist 6, H9c2 TAG inh 31, CXCR6 inh -3, EBI2 block 46*, APJ antagonist 7, EBI2 antag conf 65*, EBI2 ag 1 and bGal counter 5.
`Cc1ccc(/C=C/C(=O)N2CCN(S(=O)(=O)c3c(C)c(C)cc(C)c3C)CC2)o1` gave APJ agonist -4, CCR6 antagonist 5, CXCR6 inh 9, EBI2 block 50*, APJ antagonist 5, EBI2 antag conf 32, EBI2 ag 1 and bGal counter 3.
For Cc1ccc(C2=CN(Cc3ccccc3)CCC2=O)cc1 the results were APJ agonist -2, CCR6 antagonist 16, H9c2 TAG inh -2, CXCR6 inh -4, EBI2 block 44*, APJ antagonist -1, EBI2 antag conf 25, EBI2 ag 2 and bGal counter 4.
For Cc1cc(C)c(OCC(=O)N2CC=C(c3ccccc3)CC2)c(C)c1 the results were APJ agonist -2, CCR6 antagonist 2, H9c2 TAG inh -9, CXCR6 inh 1, EBI2 block 60*, APJ antagonist 2, EBI2 antag conf 71*, EBI2 ag 4 and bGal counter -3.
For CC(C)C(NS(=O)(=O)c1ccccc1)C(=O)OCC(=O)NNC(=O)c1ccccc1 (centres undefined) the results were APJ agonist -8, CCR6 antagonist -2, H9c2 TAG inh -6, CXCR6 inh -9, EBI2 block 53*, APJ antagonist -40, EBI2 antag conf 42, EBI2 ag 0 and bGal counter 2.
Cc1cccc(OCc2nnc(SCC(=O)N3c4ccccc4CCc4ccccc43)o2)c1 was read as APJ agonist -2, CCR6 antagonist 19, H9c2 TAG inh -11, CXCR6 inh 4, EBI2 block 52*, APJ antagonist 2, EBI2 antag conf 5, EBI2 ag 0 and bGal counter 3.
Cc1[nH]c2ccc(C(=O)N3CCN(c4ccccn4)CC3)cc2c1C was read as APJ agonist 3, CCR6 antagonist 13, CXCR6 inh 2, EBI2 block 41*, APJ antagonist 11, EBI2 antag conf 39, EBI2 ag 1 and bGal counter 8.
For COc1cccc(CNC(=O)[C@@H]2CCCN2C(=O)[C@@H]2CCCN2C(=O)c2cccc(OC)c2)c1 the results were CXCR6 inh -16 and EBI2 block -6.
For COc1cc(OC)cc(C(=O)NNC(=O)CCNS(=O)(=O)c2ccc(Br)cc2)c1 the results were APJ agonist 1, CCR6 antagonist 12, H9c2 TAG inh 9, CXCR6 inh 2, EBI2 block -6 and APJ antagonist -12.
COc1cccc(/C=C2\SC(=O)N(CC(=O)NC3C=CS(=O)(=O)C3)C2=O)c1 (centres undefined) was read as APJ agonist 1, CCR6 antagonist 5, CXCR6 inh -2, EBI2 block -3 and APJ antagonist -28.
